# Results: PMC7311271 (Nature chemical biology, 2020)
# What was measured:
# [1] = tested on: G6PD cellular activity in HepG2 cells; experiment: 6-pg levels in HepG2 cells; format: cell-based, human
# Summary of the method: (§1)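 Adherent HepG2 or HCT116 cells were grown to 80% confluency in 6-well plates, then given fresh medium containing the test compound over a dose range. They were incubated 2 h at 37 °C, 5% CO2. Metabolites were extracted ~30 min at −20 °C, scraped and centrifuged (15 min, 16,000 rpm, 4 °C). Supernatants were analysed by LC-MS for 6-pg, NADPH and NADP+ (n = 3).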
# [2] = tested on: G6PD cellular activity in HCT116 cells; experiment: NADPH active hydride 2H-labeling from [1-2H]-glucose in HCT116 cells; format: cell-based, human
# Summary of the method: (§2)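 HCT116 cells were incubated 2 h at 37 °C, 5% CO2 in medium containing [1-2H]-glucose tracer plus increasing doses of the test compound. Read-out was 2H transfer to the NADPH active hydride or to free palmitic acid, measured by LC-MS; dose-response curves, n = 3.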
# [3] = biological target: recombinant human G6PD (Homo sapiens, UniProt P11413); experiment: G6PD diaphorase-coupled enzymatic assay; format: biochemical
# Summary of the method: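 Recombinant human G6PD was expressed in E. coli with an N-terminal His6 tag, purified on Ni, thrombin-cleaved and size-excluded. Reactions started with 1 mM G6P at 30 °C, read each minute (ex 530/em 590 nm). RFU/min was normalised to no-compound wells, and IC50 came from a 4-parameter fit.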
# [4] = tested on: G6PD cellular activity in HCT116-mPgd cells; experiment: 6-pg levels in HCT116-mPgd cells; format: cell-based, human; conditions: dose response, compared with DHEA
# [5] = tested on: G6PD cellular activity in HCT116 cells; experiment: Free palmitic acid; format: cell-based, human; conditions: dose response
# Summary of the method: as §2
# [6] = tested on: HCT116 and HepG2 cells; experiment: NADPH pools and NADP+/NADPH ratio in HCT116 and HepG2 cells; format: cell-based, human
# Summary of the method: as §1
# [7] = biological target: G6PD in HepG2 lysates (Homo sapiens, UniProt P11413); experiment: Cellular thermal shift assay; format: binding; conditions: 50 μM, up to 56 °C
# Summary of the method: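 Lysates took test compound or DMSO for 30 min on ice, then were heated 3 min at 47, 50, 53 or 56 °C. After 3 min cooling at room temperature, insoluble material was spun out (17,000 g, 20 min). G6PD signal is expressed relative to the DMSO control.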
# [8] = tested on: HCT116 cells; experiment: Colony formation; format: cell-based, human; conditions: increasing doses
# [9] = tested on: T cell lineages; experiment: LC-MS quantification of NADPH and NADP+ pools, T cell lineages; format: cell-based
# Summary of the method: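 Suspension T cells (2×10^6 in 1 mL medium, 12-well plates) were incubated with the test compound. Metabolites were acid-extracted 5 min on ice and neutralised with NH4HCO3. After centrifugation (15 min, 16,000 rpm, 4 °C), supernatants were analysed for NADPH and NADP+ by LC-MS.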
# [10] = tested on: RBC = red blood cells (mouse); experiment: LC-MS quantification of NADPH pools, RBCs; format: cell-based
# Summary of the method: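 Mouse blood was collected by cardiac puncture into heparin. Serum and buffy coat were removed after a 500 rpm spin at 4 °C, and cells were washed three times in PBS and used immediately in RPMI. Red cells (2×10^6 in 1 mL, 12-well plates) were incubated with the test compound, acid-extracted, neutralised with NH4HCO3, and analysed for NADPH by LC-MS.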
# [11] = tested on: mouse bone-marrow derived macrophages; experiment: LC-MS quantification of NADPH pools, macrophages; format: cell-based
# [12] = tested on: neutrophils; experiment: NADPH in neutrophils; format: cell-based
# Summary of the method: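 Mouse neutrophils were enriched by negative selection from femur/tibia bone marrow of 8–12 week old mice. Cells were cultured in RPMI with 10% heat-inactivated FBS, 5 mM HEPES and 2 mM EDTA. Metabolites were extracted after 30 min of PMA stimulation and analysed for NADPH by LC-MS.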
# [13] = tested on: G6PD in active mouse CD8+ and CD4+ T cells; experiment: NADPH labeling, NADPH, NADP+ and 6-pg levels in active T cells; format: cell-based
# Summary of the method: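 Active CD8+ T cells (day 4–5 post-activation), including cells from G6PD-Tg mice and littermate controls, were treated 2 h with increasing test-compound doses, with a [1-2H]-glucose tracer for labeling. For reversibility, cells were pretreated 2 h, then moved to final media for 2 h. For absolute quantification, extracts were spiked with NADP+ or NADPH standards, and packed cell volume was taken as 1.5 µL per 2 × 10^6 cells. Analysis was by LC-MS, n = 3, two-tailed unpaired t-test.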
# [14] = tested on: oxPPP flux in active CD8+ T cells; experiment: Absolute oxPPP flux by 14CO2 emission; format: cell-based, mouse; conditions: 10 μM, 4 h
# Summary of the method: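 Active mouse CD8+ T cells were used at day 4 post plate-bound anti-CD3/anti-CD28 stimulation, cultured with IL-2. Three million cells were incubated 4 h in a sealed flask with 0.1% DMSO or 10 μM test compound. Released 14CO2 was trapped in 10 M KOH, the reaction was stopped with 1 M HCl, and radioactivity was counted by scintillation. Flux (fmol h-1 cell-1) was normalised to cell number, labeling time and tracer fraction; mean ± SD, n = 5.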
# [15] = tested on: active CD8+ T cells; experiment: Fatty acid synthesis; format: cell-based, mouse; conditions: 2 h, [U-13C]glucose tracer
# [16] = tested on: active CD8+ and CD4+ T cells; experiment: Intracellular ROS; format: cell-based, mouse; conditions: 2 h
# Summary of the method: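 Active mouse T cells were incubated 2 h with increasing test-compound concentrations, then stained with CellROX Green and a viability dye and analysed by flow cytometry.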
# [17] = tested on: mouse naïve CD8+ T cells stimulated by CD3/CD28 + IL-2; experiment: T cell activation markers; format: cell-based; conditions: increasing concentrations
# Summary of the method: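 Naïve CD8+ T cells were isolated from mouse spleens as strained single-cell suspensions in PBS with 0.5% BSA and 2 mM EDTA. Cells were rested with IL-7 (50 U/mL) or stimulated 48 h on plate-bound anti-CD3 (10 µg/ml) plus anti-CD28 (5 µg/ml) in RPMI with 100 μM alanine and IL-2 (100 U/mL), with increasing test compound. Read-outs were Live/Dead Aqua viability, surface CD69 and CD25, and FSC-A size. Two independent experiments were run.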
# [18] = tested on: CD8+ T cells; experiment: CD8+ T cell proliferation by Cell Trace Violet dilution; format: cell-based, mouse; conditions: day 4 post-activation
# Summary of the method: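 Naïve CD8+ T cells were isolated from mouse spleen by magnetic bead selection and stained with CellTrace Violet. Cells were kept naïve with IL-7 or stimulated with anti-CD3/anti-CD28 + IL-2, in increasing test-compound concentrations. Cells were refed at days 2 and 3. At day 4, dye dilution was read by flow cytometry with propidium iodide as viability stain; 2 independent experiments.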
# [19] = tested on: CD8+ T cells; experiment: CD8+ T cell viability; format: cell-based, mouse
# [20] = tested on: CD4+ T cells; experiment: CD4+ T cell proliferation by CFSE dilution; format: cell-based, mouse; conditions: day 3 post-activation
# Summary of the method: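 In a Treg suppression set-up, mouse Tconv cells were labeled with CFSE and Treg cells with CellTrace Violet. Tconv cells were stimulated with irradiated antigen-presenting cells plus CD3ε mAb (1 µg/mL). After 72 h, proliferation was read by flow cytometry as dye dilution.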
# [21] = tested on: active CD8+ T cells; experiment: Intracellular cytokines in active CD8+ T cells; format: cell-based, mouse; conditions: PMA + IO, increasing doses
# Summary of the method: (§3)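 Mouse CD4+ or CD8+ T cells were activated 48 h with plate-bound anti-CD3 (10 µg/ml)/anti-CD28 (5 µg/ml), IL-2 (100 U/mL) and 100 μM alanine, then kept in IL-2 and used at day 4–5. Cells were restimulated 6 h with PMA (20 ng/ml) + ionomycin (1 ug/ml), GolgiStop and increasing test-compound concentrations. After Live/Dead Aqua, CD4/CD8a surface staining, fixation and permeabilisation, IFNγ, TNFα and IL-2 were read by flow cytometry.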
# [22] = tested on: active CD4+ T cells; experiment: Intracellular cytokines in active CD4+ T cells; format: cell-based, mouse; conditions: PMA + IO, increasing doses
# Summary of the method: as §3
# [23] = tested on: CD4+ T cells (Foxp3+ iTreg); experiment: Foxp3+ iTreg formation and proliferation; format: cell-based, mouse; conditions: CD3/CD28 stimulation in the presence of TGF-β
# [24] = tested on: bone marrow derived macrophages; experiment: Intracellular cytokines and iNOS in bone marrow derived macrophages; format: cell-based, mouse
# Summary of the method: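 Mouse bone-marrow progenitors from femur and tibia were matured in DMEM with 10% FBS and 20% L929-conditioned medium. Macrophages were stimulated 6 h with LPS (100 ng/mL) + IFNγ (20 ng/mL), with GolgiStop and increasing test-compound concentrations. Cells were stained with Live/Dead Aqua, fixed and permeabilised, and stained for TNFα, IL-6 and iNOS before flow cytometry; 2 independent experiments.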
# [25] = tested on: mouse neutrophils; experiment: Neutrophil oxidative burst assay; format: cell-based; conditions: PMA 100 nM, 50 μM
# Summary of the method: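 Mouse bone-marrow neutrophils were plated at 2 × 10^5 cells/well in bicarbonate-free RPMI 1640 on Cell-Tak-coated wells, spun 200 × g for 1 min and rested 1 h at 37 °C. Test compound (50 µM) or vehicle was added just before the run. Oxidative burst was triggered with PMA (100 nM), and rotenone + antimycin A (0.5 µM each) were added at t = 20 min. OCR was measured by extracellular flux analysis; n = 6.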
# [26] = tested on: human neutrophils; experiment: Neutrophil oxidative burst assay; format: cell-based; conditions: PMA 100 nM, 50 μM
# Summary of the method: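 Human neutrophils were plated at 5 × 10^4 cells/well in RPMI 1640 with 0.1% human serum albumin on Cell-Tak-coated wells, spun 200 × g for 1 min and rested 1 h at 37 °C. Test compound (50 µM) or vehicle was added just before the run. Burst was triggered with PMA (100 nM), and OCR was measured by extracellular flux analysis; n = 6.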
# [27] = tested on: HCT116 cells; experiment: Metabolomics in wild-type and ΔG6PD HCT116 cells; format: cell-based, human; conditions: 50 μM, 2 h
# Summary of the method: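 Adherent cells were grown to 80% confluency. Medium containing test compound was added, and cells were held at 37 °C in 5% CO2 for 2 h. Extraction was at −20 °C for ~30 min, after which wells were scraped and extracts centrifuged (16,000 rpm, 15 min, 4 °C). Supernatants were stored at −80 °C and analysed by LC-MS.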
# [28] = tested on: CD8+ T cells; experiment: Untargeted metabolomics on CD8+ T cells; format: cell-based, mouse; conditions: active CD8+ T cells, 2 h
# Summary of the method: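 Active mouse CD8+ T cells were treated 2 h with the test compound. Water-soluble metabolites were extracted and profiled by LC-MS; mean, n = 3. Metabolites with fold-change > 4 were flagged.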
# Sequence of recombinant human G6PD (P11413 28-515): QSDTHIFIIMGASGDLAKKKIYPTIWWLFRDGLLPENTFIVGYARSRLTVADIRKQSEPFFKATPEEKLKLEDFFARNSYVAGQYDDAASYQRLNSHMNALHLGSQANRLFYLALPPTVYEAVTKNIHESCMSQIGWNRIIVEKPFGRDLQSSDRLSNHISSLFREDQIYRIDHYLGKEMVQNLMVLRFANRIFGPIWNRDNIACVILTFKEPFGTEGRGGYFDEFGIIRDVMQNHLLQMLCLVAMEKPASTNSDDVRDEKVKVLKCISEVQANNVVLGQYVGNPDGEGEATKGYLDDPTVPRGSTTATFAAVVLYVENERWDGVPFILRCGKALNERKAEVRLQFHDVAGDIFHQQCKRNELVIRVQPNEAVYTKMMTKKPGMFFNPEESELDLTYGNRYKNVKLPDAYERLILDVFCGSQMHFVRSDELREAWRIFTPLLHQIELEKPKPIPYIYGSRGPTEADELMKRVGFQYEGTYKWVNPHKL
# Sequence of G6PD in HepG2 lysates (P11413 whole entry): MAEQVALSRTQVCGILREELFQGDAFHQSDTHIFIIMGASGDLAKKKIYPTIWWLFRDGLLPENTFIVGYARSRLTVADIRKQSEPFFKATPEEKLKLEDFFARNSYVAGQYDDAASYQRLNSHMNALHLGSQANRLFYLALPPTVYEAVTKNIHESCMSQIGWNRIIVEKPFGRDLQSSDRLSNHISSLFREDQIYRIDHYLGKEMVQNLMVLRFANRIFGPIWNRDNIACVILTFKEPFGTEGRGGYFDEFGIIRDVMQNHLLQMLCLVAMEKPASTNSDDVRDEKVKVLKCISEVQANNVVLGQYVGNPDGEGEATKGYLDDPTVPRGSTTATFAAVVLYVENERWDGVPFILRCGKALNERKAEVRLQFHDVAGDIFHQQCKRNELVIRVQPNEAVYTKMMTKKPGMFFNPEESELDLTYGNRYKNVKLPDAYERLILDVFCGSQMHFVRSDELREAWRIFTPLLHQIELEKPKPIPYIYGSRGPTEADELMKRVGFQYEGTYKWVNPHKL
compound,measurement,setting,value
"OC[C@H]1O[C@@H](Oc2cc(O)cc(/C=C/c3ccc(O)cc3)c2)[C@H](O)[C@@H](O)[C@@H]1O [polydatin, reference compound]",effect on 6-pg levels,"[1]; HepG2 cells, 50 μM, 2 h",failed to decrease
same,effect on NADPH active hydride labeling,"[2]; 50 μM, 2 h",failed to decrease
"Cc1cccc(Nc2ncc3c(n2)CCCC3=O)c1 [G6PDi-precursor, 2-[(3-methylphenyl)amino]-5,6,7,8-tetrahydroquinazolin-5-one]",in vitro activity against human G6PD,[3],low micromolar
"CN(c1cccc(C#N)c1)c1ncc2c(n1)CCCC2=O [G6PDi-neg-ctrl, 3-[methyl(5-oxo-5,6,7,8-tetrahydroquinazolin-2-yl)amino]benzonitrile]",in vitro activity against human G6PD,[3],lacked any activity
"N#Cc1cc(Nc2ncc3c(n2)CCCCC3=O)cs1 [G6PDi-1, 4-([5-oxo-6H,7H,8H,9H-cyclohepta[d]pyrimidin-2-yl]amino)thiophene-2-carbonitrile]",mode of binding to G6PD,[3]; in vitro dilution experiments and competition assays against both substrates,reversibly and non-competitively
same,dose-dependent decrease in 6-pg levels,"[1]; HepG2 cells, dose response",dose-dependent decrease
same,IC50,"[1]; Homo sapiens, HepG2, read-out: IC50 for decrease in 6-pg levels",~13 µM
same,suppression of 6-pg levels,[4],much more effectively suppressed
same,dose-dependent decrease in 2H transfer to NADPH's active hydride,[2]; dose response,dose-dependent decrease
same,dose-dependent decrease in 2H transfer to C16:0,[5],dose-dependent decrease
same,NADPH pools,[6]; HCT116 and HepG2 cells,largely unperturbed
same,NADP+/NADPH,"[6]; HCT116 cells, dose response",dose-dependent increase
same,thermal stabilization of G6PD,[7],significant thermal stabilization
same,colony formation,[8],dose-dependent decrease
same,decrease in NADPH,[9],greater than 10 fold
same,sensitivity of NADPH pools,[10],fairly sensitive
same,effect on NADPH,[11],did not decrease
same,effect on NADPH,[12],did impact NADPH
same,"time to restoration of NADPH, NADP+ and 6-pg levels after removing the inhibitor",[13]; activated CD8+ T cells,≤ 2 h
same,effect of G6PD overexpression on dose response of NADPH and NADP+,[13]; active CD8+ T cells from G6PD-Tg mice vs littermate controls,markedly shifted the dose response
same,"time to onset of effects on NADPH labeling and NADP+, NADPH and 6-pg levels","[13]; active CD8+ T cells, 50 μM",≤ 10 min
same,NADPH and 6-pg levels,[13]; mouse CD8+ and CD4+ T cells day 4–5 post-activation,decreased
same,2H transfer from glucose to NADPH,"[13]; mouse CD8+ and CD4+ T cells day 4–5 post-activation, 10 μM, [1-2H]-glucose",completely blocked
same,absolute oxPPP flux,[14],blocked
same,fatty acid synthesis,[15],nearly completely ablated
same,reactive oxygen species (ROS),[16],elevated
same,upregulation of activation markers and activation-dependent increase in cell size,[17],did not alter
same,activation-dependent proliferation,[18],minimal effect
same,viability,[19],minimal effect
same,proliferation of CD4+ T cells,[20],minimal effect
same,IFNγ and TNF-α production,[21],blocked
same,IL-2 and TNF-α production,[22],blocked
same,formation and proliferation of Foxp3+ cells,[23],unaffected
same,LPS-induced pro-inflammatory cytokine production or iNOS upregulation,[24],did not decrease
same,oxidative burst (oxygen consumption rate),[25],decreased
same,oxidative burst (oxygen consumption rate),[26],decreased
same,off-target metabolic effects,[27],some potential off-target effects on purine nucleosides
same,specificity of metabolic effects,[28],clean on-target activity
